# Only some compounds are listed: those with a hit (about 1.9% of all), similar ones and a draw of the others.
# Scp-1 inhibitor – blocks human Scp-1 phosphatase activity; Q9GZU7; inhibition, % at 20 µM; hit rate 0.88% among 340,000; Recombinant Scp1, phosphopeptide, malachite green phosphate absorbance; AID 493091;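 active means inhibition above about 50% at 20 µM, limit read from the data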
#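 System: SCP-1 catalytic domain; Reagent: Phospho 17-mer peptide substrate; Doses: one concentration, 20 µM, with 1.0% DMSO; Incubation: 45 min room-temperature reaction, 5 min colour, 30 min stabiliser; Signal: Phosphate-binding colour reagent, absorbance read at 630 nm.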
# STEP block – inhibitors of human striatal-enriched phosphatase STEP | P54829 | recombinant STEP, OMFP fluorogenic substrate, fluorescence | inhibition, % at 20 µM | hit rate 0.25% among 360,000;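 active means inhibition at 20 µM, scaled per plate between control wells, above about 37%, limit read from the data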
# Target sequence (P54829 whole entry, looked up): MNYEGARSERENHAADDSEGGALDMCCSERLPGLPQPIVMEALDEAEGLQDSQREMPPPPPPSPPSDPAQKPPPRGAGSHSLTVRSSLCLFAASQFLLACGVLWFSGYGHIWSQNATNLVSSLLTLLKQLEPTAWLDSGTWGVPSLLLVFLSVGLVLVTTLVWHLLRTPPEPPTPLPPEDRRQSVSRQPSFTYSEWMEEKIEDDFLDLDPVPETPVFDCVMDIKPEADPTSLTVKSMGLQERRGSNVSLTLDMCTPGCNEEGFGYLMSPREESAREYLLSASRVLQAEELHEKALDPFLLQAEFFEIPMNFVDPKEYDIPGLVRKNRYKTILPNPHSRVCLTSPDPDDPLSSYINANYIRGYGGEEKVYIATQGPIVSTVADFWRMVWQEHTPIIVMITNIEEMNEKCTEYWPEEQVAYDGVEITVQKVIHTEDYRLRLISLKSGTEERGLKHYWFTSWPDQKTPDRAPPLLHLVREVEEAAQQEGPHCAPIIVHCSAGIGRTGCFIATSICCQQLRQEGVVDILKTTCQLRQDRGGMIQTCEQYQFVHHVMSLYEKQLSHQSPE
#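 Test system: STEP tyrosine phosphatase / Reagent: OMFP at 25 µM / Doses: 20 µM, 1% DMSO / Read-out: percent inhibition scaled to no-enzyme and uninhibited-enzyme controls, plate-pattern corrected / Detection: FITC-channel fluorescence of OMFP product / Medium: Bis-Tris buffer pH 6.0, 2.5 mM DTT, 0.005% Tween 20 / Schedule: 20 min at room temperature, dark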
# LMPTP inh – blocks human LMPTP phosphatase; recombinant LMPTP-A, OMFP fluorogenic substrate, fluorescence intensity; hit rate 0.22% among 360,000; P24666; inhibition, % at 20 µM;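 active means compounds that cut the enzyme signal by at least half of the control window in the single-dose screen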
#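 Material: LMPTP-A; amount: 0.625 nM enzyme; doses: single 20 µM dose; times: reaction 50 min, room temperature, dark; technique: fluorescence intensity of OMFP turnover product; benchmarks: no-enzyme and uninhibited controls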
# SUMO1-SIM PPI – SUMO1-SIM interaction modulation. P63165. SUMO1 binding to a labelled peptide, TR-FRET, 1 h. AID 602429. inhibition, % at 20 µM. hit rate 0.33% among 360,000; in the data active means inhibition above about 37%
# FAS TE block – inhibitors of human fatty acid synthase thioesterase domain. P49327. recombinant FAS-TE, OMFH fluorogenic substrate, fluorescence endpoint. inhibition, % at 15 µM. hit rate 0.67% among 360,000;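 active means compounds whose normalised, plate-corrected inhibition of enzyme fluorescence in the single-dose primary screen is 50% or more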
# FAS-TE conf – confirmation of human fatty acid synthase thioesterase inhibitors | shares compounds with FAS TE block | recombinant FAS-TE, OMFH fluorogenic substrate, fluorescence | inhibition, % at 15 µM | hit rate 45% among 2,300 | AID 624325;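 active means compounds inhibiting the enzyme by at least 50% at 15 µM in any one of the replicates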
# Numbers stand for hits; – = inactive; · = no result shown.
SMILES,Scp-1 inhibitor,STEP block,LMPTP inh,SUMO1-SIM PPI,FAS TE block,FAS-TE conf
COC(=O)CC1OCC=C2CN3CCC45C6=CC(=O)C(=O)C([N+](=O)[O-])=C6NC4C1C2CC35 (configuration not stated),·,–,–,–,–,·
O=[N+]([O-])c1ccc(Nc2cccc3c2[nH]c2c(-c4ccccc4)nccc23)c([N+](=O)[O-])c1,–,–,–,–,–,·
Cc1cc(C)n2c(NC3CCCCC3)c(CC(C)C)nc2n1,·,·,–,–,–,·
COc1cc(/C=C(\NC(=O)c2cc(OC)c(OC)c(OC)c2)C(=O)NC(C(=O)O)c2ccccc2)cc(OC)c1OC (configuration not stated),–,–,–,–,–,·
CCCN(CC(=O)Nc1ccccc1C)C(=O)CCCNC(=O)c1ccc(Cl)cc1,–,–,–,–,–,·
COCCCN1CN(S(=O)(=O)c2ccc(C)cc2C)c2nc3ccccc3nc21,–,–,–,–,–,·
Cn1ncc2c(Nc3ccc(Br)cc3)nc(Nc3ccc(Br)cc3)nc21,–,–,–,–,50.2,–
COc1ccc(C2=NN(C(=O)c3ccccc3)C(c3cccc([N+](=O)[O-])c3)C2)cc1 (configuration not stated),–,–,–,–,75,–
CCN1C(=O)[C@@H]2[C@@H](c3ccc(-c4ccc5c(c4)OCO5)c(OC)c3)N3CCCC[C@@]3(C(=O)OC)[C@@H]2C1=O,–,–,–,–,53,–
O=S(=O)(c1ccc(-c2csc(-c3cccnc3)n2)cc1)N1CCCC1,–,–,–,–,81,86
O=S(=O)(c1ccccc1)n1ccc(-c2cnc(-c3ccccc3)s2)n1,–,–,–,–,63,58
O=C1CCc2cc(S(=O)(=O)Nc3ccccc3F)cc3c2N1CCC3,–,–,–,–,–,·
COc1ccccc1CNC(=O)COC(=O)c1cc([N+](=O)[O-])ccc1N1CCOCC1,–,–,–,–,79,90
CN(CC(=O)Nc1ccc(Cl)cc1)C(=O)c1ccc(-n2cncn2)c([N+](=O)[O-])c1,–,–,–,–,–,·
Cc1ccc([N+](=O)[O-])cc1NC(=O)CN(C(=O)c1ccccc1Cl)C1CCCCC1,–,–,–,–,74,–
CCOC(=O)c1sc(N2C(=O)C(O)=C(C(=O)c3ccco3)C2c2ccc([N+](=O)[O-])cc2)nc1C (configuration not stated),–,–,–,–,56,73
O=C(NCCN1CCOCC1)C(=O)NCC1OCCN1S(=O)(=O)c1ccccc1 (configuration not stated),–,–,–,–,–,·
CC1Cc2ccccc2N1C(=O)CSc1nc2cc3c(cc2cc1C#N)OCO3 (configuration not stated),–,–,–,–,74,–
COc1ccccc1Nc1nn2c(=O)c3ccc(C(=O)N4CCCC(C)C4)cc3nc2s1 (configuration not stated),–,–,–,–,–,·
CC1CCN(c2ccc([N+](=O)[O-])cc2C(=O)N2CCOCC2)CC1,–,–,–,–,–,·
O=C(Nc1cccc(C(F)(F)F)c1)Nc1ccc2nc([C@@H]3O[C@H](CO)[C@@H](O)[C@H](O)[C@H]3O)[nH]c2c1,·,–,–,–,–,·
O=[N+]([O-])c1ccc(Cl)c(S(=O)(=O)Nc2ccc(-c3ccc(N4CCCC4)nn3)cc2)c1,–,–,–,–,67,27
Cc1cc(C)c(C#N)c(N2CCN(Cc3ccc4c(c3)OCO4)CC2)n1,–,–,–,–,61,–
COC(=O)C1=C(C(=O)OC)[C@]2([C@H]3CC=CCN[C@@H](Cc4ccccc4)C(=O)N3Cc3ccccc3)C=C[C@H]1O2,–,–,–,–,54,–
CC(=O)N1N=C(c2cccc(Cl)c2)OC1c1cccc([N+](=O)[O-])c1 (configuration not stated),–,–,–,–,–,·
SMILES,Scp-1 inhibitor,STEP block,LMPTP inh,SUMO1-SIM PPI,FAS TE block,FAS-TE conf
O=c1cc2c(nn1Cc1cccc([N+](=O)[O-])c1)-c1ccccc1CC2,–,–,–,–,71,–
CCCCOc1ccc(C(=O)N/C(=C/C=C/c2ccccc2)C(=O)NCCCO)cc1,–,–,–,–,–,·
O=C(Nc1ccc2c(c1)OCCO2)C(c1ccnc2ccccc12)N1CCN(c2ccc(C(F)(F)F)cn2)CC1 (configuration not stated),·,–,–,–,92,–
O=C(COc1ccc2ccccc2c1)NNC(=O)Nc1ccccc1F,–,–,–,–,–,·
CCOc1ccc(CCNC(=O)COC(=O)c2cc([N+](=O)[O-])ccc2N2CCOCC2)cc1OCC,–,–,–,–,53,57
COCCNC(=O)c1ccc(C2SCC(=O)N2Cc2ccco2)cc1 (configuration not stated),–,–,–,–,–,·
C[C@@]12C(=O)N(Cc3ccc(-c4ccccc4)cc3)CC(=O)N1[C@H](/C=C/c1ccccc1)[C@@H]1C(=O)N(c3ccccc3)C(=O)[C@@H]12,–,–,–,–,50.3,–
CCc1cccc2sc(N3CCN(C(=O)c4ccc([N+](=O)[O-])o4)CC3)nc12,–,–,–,–,52,40
CC(C)(C)OC(=O)NCCc1nnc(S(=O)(=O)Cc2ccc(Cl)cc2Cl)o1,–,–,–,–,64,67
C[C@H]1CCCCO[C@@H](CN(C)S(=O)(=O)c2ccc(F)cc2)[C@@H](C)CN([C@@H](C)CO)C(=O)c2cc(NC(=O)Nc3ccc4c(c3)OCO4)ccc2O1,·,–,–,–,–,·
CN(C)N=C1c2cc(S(=O)(=O)N3CCOCC3)ccc2-c2ccc(S(=O)(=O)N3CCOCC3)cc21,–,–,–,–,50,–
CC(=O)Nc1ccc(-c2ccnc3c2CC(C(=O)NCc2ccco2)O3)cc1 (configuration not stated),·,–,–,–,–,·
CN(C)CCCNC(=O)/C(=C\C=C\c1ccccc1)NC(=O)c1ccc([N+](=O)[O-])cc1,–,–,–,–,86,89
O=C(c1ccc(F)cc1)C1CCN(C(=S)NCC2CCCO2)CC1 (configuration not stated),–,–,–,–,–,·
O=C(Nc1nc2ccccc2s1)c1cc(-c2ccco2)nc2ccccc12,–,–,–,–,–,·

# Compound activity (PubChem BioAssay)
